The list is not random: actives were taken first. Their share in the collection is about 5.8%.
RBBP9 inhibitor – human RBBP9 hydrolase inhibition; O75884; recombinant RBBP9, FP-Rh probe fluorescence polarization; inhibition, % at 7.94 µM; actives 0.2% (n = 220,000);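 active = inhibition above the campaign mean of all tested compounds plus 3 SD, cut at about 14% in these data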;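 also: plate controls were DMSO wells with RBBP9 for no effect and wells lacking RBBP9 protein for full effect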
Target sequence (O75884 whole entry, looked up): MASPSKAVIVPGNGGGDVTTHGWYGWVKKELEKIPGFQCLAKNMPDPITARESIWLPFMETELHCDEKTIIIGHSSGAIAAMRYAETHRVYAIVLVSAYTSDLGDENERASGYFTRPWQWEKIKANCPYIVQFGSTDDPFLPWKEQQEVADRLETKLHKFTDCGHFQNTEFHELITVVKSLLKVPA
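Test system: recombinant human RBBP9; Timing: 30 min then 45 min, 25 °C; Detection: fluorescence polarization; Control set: RBBP9 with DMSO as uninhibited control, no-protein wells as full inhibition; Compound dosing: one concentration, 7.94 µM nominal, 0.794% DMSO; Probe or stimulus: FP-Rh activity-based probe, 375 nM before mixing.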
Cl transport mod – KCC2 (human) Cl- transport modulation. KCC2 cells, thallium flux FluoZin-2 fluorescence. B-score of Tl+ flux slope (higher = more flux/activation; lower = inhibition) at 10 µM. actives 2.2% (n = 190,000);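 active = thallium flux slope and its plate-corrected score both differing from the plate sample mean at a set confidence after two filtering rounds, in either direction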;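 also: slope of fluorescence scaled to starting intensity during 10 to 20 s after thallium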
NCF1 inh – p47phox (human) inhibition; p47phox/p22phox peptide binding, fluorescence polarization, 2 h; inhibition, % at 24.7 µM; actives 0.53% (n = 220,000); AID 1274;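 active = inhibition above about 30%, limit read from the data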;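 also: 0% = p47phox with labelled peptide and 100% = labelled peptide alone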
Target sequence (P14598 whole entry, looked up): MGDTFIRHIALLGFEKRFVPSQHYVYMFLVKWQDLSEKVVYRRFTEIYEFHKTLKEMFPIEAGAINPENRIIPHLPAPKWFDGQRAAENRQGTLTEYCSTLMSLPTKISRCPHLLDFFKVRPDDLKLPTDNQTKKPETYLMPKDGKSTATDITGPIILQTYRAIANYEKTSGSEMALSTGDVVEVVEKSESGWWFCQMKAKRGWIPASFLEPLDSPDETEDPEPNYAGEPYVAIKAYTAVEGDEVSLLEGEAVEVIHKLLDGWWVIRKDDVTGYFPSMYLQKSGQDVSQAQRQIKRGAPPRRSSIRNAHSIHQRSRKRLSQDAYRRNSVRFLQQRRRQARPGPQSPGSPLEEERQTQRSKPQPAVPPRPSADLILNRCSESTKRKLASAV
ROMK mod – human ROMK K+ channel modulation, primary screen; B-score at 10 µM; P48048; actives 2% (n = 130,000); Tet-inducible ROMK, thallium flux fluorescence; actives lie on both sides; AID 1918;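 active = signal ratio slope over the read window, or its plate-corrected B-score, at least 3 SD from the plate mean, either direction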;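 also: B-score of the F/F0 ratio slope over 7 to 12 s after thallium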
14-3-3 Bad inh – disrupts binding of bovine 14-3-3 zeta to phospho-Bad peptide | actives 0.71% (n = 220,000) | inhibition, % at 21.7 µM | TR-FRET 14-3-3zeta/Dy647-pBad peptide displacement, 1 h | P63103;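 active = inhibition above about 70%, limit read from the data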;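 also: 0% = full 14-3-3 plus peptide FRET controls and 100% = background without 14-3-3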
WT yeast gro inh – growth inhibition of WT yeast, mitochondrial fusion screen. actives 2.1% (n = 190,000). inhibition, % at 10 µM. mitochondrial fusion phenotypic screen, WT strain; in the data active = inhibition above about 58%; tested in S. cerevisiae
Numbers without * were called inactive; i = inactive; · = not tested or not shown; [ ] = another dose, or the depositor's remark.

SMILES | RBBP9 inhibitor | Cl transport mod | NCF1 inh | ROMK mod | 14-3-3 Bad inh | WT yeast gro inh
Cc1ccc2nc(N(CCCN(C)C)C(=O)c3ccc(S(=O)(=O)N(C)C)cc3)sc2c1 | -4 | 0 | -8 | 0.18 | 18 | -9
O=C(NCc1ccc2c(c1)OCO2)c1ccc(CSCc2ccc(Cl)cc2)o1 | -2 | -0.35 | -7 | -1.4 | -7 | 59*
Cn1nc(C(F)(F)F)c2cc(C(=O)Nc3ccc(Cl)cc3)sc21 | -3 | -0.19 | -9 | · | -4 | 74*
CCc1nc(N2CCN(C(=O)c3ccco3)CC2)c2oc3ccccc3c2n1 | 5 | · | 11 | · | 77* | 27
N/C(Cc1ccc(Cl)cc1)=N\OC(=O)c1cccc2ccccc12 | -4 | -0.34 | 2 | · | 6 | 98*
O=C(NCCCN1CCOCC1)C(=O)NCc1ccc(Cl)cc1 | 0 | 0.61 | 2 | 0.014 | -9 | 3
O=C(Nc1nc(-c2cc(Cl)sc2Cl)cs1)c1ccccc1 | -23 | 0.93 | 4 | 0.85 | -6 | 68*
NCC/C=C1/c2ccccc2CSc2ccccc21 | -1 | 0.03 | -2 | -5.2* | 1 | -14
CCOC(=O)CCNCc1ccc(F)cc1 | -6 | · | 2 | 0.21 | 5 | -4
CN(Cc1ccccc1)c1ncnc2c1cnn2-c1ccccc1 | -13 | · | -15 | · | 4 | 14
CCCCNC(=S)NC(=O)c1ccc([N+](=O)[O-])cc1 | -4 | 21* | -1 | -0.33 | -4 | 15
O=c1oc2cc(O)c(Cl)cc2c2ccccc12 | 3 | -1.6 | -7 | -0.96 | -24 | 2
COc1cccc(Nc2nc(-c3sc(NC(=O)c4ccccc4)nc3C)cs2)c1 | -6 | 0.18 | -30 | 1.2 | 52 | 66*
O=C(O)c1cc(-c2ccc(O)cc2)on1 | -11 | 0.088 | 5 | -0.17 | 79* | 5
Cc1ccc(N2CC(C(=O)Nc3nccs3)CC2=O)cc1Cl (stereo unspecified) | 0 | · | -12 | -1 | 6 | -4
COC(=O)[C@H](Cc1ccccc1)NC(=O)N1CCN(c2ccc(F)cc2)CC1 | 2 | -0.042 | -11 | · | 4 | ·
COc1ccc(C(OC(=O)c2c(C)noc2C)C(=O)NC2CCCC2)cc1 (stereo unspecified) | -11 | · | 12 | -0.54 | 82* | 1
Cc1cc(Nc2nc3ccccc3nc2Cl)n(-c2ccccc2C)n1 | -4 | 0.47 | -15 | · | 13 | 63*
Cc1nc(NC(=O)c2ccccc2)sc1-c1csc(Nc2ccc(C(=O)O)cc2)n1 | -4 | 0.24 | -38 | · | 75* | ·
O=C(Nc1ccc(OC(F)F)cc1)Nc1cccc(C(F)(F)F)c1 | -22 | -0.0039 | 18 | · | -1 | 83*
CCc1ccc2[nH]c(=O)c(CN(CC3CCCO3)C(=S)NCc3ccco3)cc2c1 (stereo unspecified) | -1 | 0.33 | -7 | -1 | 1 | ·
c1ccc(Cn2ncc3c(N4CCCCC4)ncnc32)cc1 | -8 | -4.1* | 4 | · | 74* | 16
Cc1cccc(N2CCN(C(=O)C(Cc3ccccc3)n3cccc3)CC2)c1C (stereo unspecified) | -2 | -0.0027 | -19 | · | 3 | 69*
CCc1nnc(NC(=O)c2ccc(Cl)c(S(=O)(=O)N3CCc4ccccc4C3)c2)s1 | -1 | 0.83 | -19 | 0.86 | -13 | -2
Cc1ccc(S(=O)(=O)/C(=C\N(C)C)c2cnc(Cl)s2)cc1 | -4 | 0.0036 | 13 | 0.61 | -8 | -2
SMILES | RBBP9 inhibitor | Cl transport mod | NCF1 inh | ROMK mod | 14-3-3 Bad inh | WT yeast gro inh
CCOC(=O)NC(=O)CSc1cc(C)c2cc(C)cc(C)c2n1 | -11 | -0.98 | -2 | -0.34 | -2 | 23
COc1ccc(C(=O)N2C(=S)NC(=O)/C2=C\c2ccc(C)cc2)cc1 | 0 | 7.9* | -136 | 0.24 | 84*[fluorescence artefact?] | -2
N#CC1=C(N)NC(SCc2ccccc2)=C(C#N)C12CCCC2 | -11 | -1.6 | -7 | -1.1 | -11 | 12
OCCN(CCO)CC(O)COc1ccc(C23CC4CC(CC(C4)C2)C3)cc1 (stereo unspecified) | -1 | 0.32 | -3 | 0.75 | 3 | 95*
O=C(NCC1CCCO1)C(c1cccs1)N(Cc1ccccc1)C(=O)c1ccc(-c2ccccc2)[nH]1 (stereo unspecified) | -5 | -4 | -21 | -1.4 | -10 | 49
COc1ccccc1C1C=C(c2ccc(Cl)cc2)Nc2nc(N3C(=O)CCC3=O)nn21 (stereo unspecified) | -9 | · | -8 | -6* | 0 | 40
S=C(NCCSCc1c(Cl)cccc1Cl)Nc1ccccc1 | -9 | -0.97 | -3 | · | -24 | 82*
COC(=O)COC(=O)c1ccccc1NC(=O)c1ccccc1 | -5 | -0.78 | -7 | · | -3 | 71*
Cc1ccc(C)c(CN2CCNC2=O)c1 | -2 | 0.33 | 137* | -0.56 | -8 | -1
C1=CC2CC1CC2CN1CCN(c2ccccc2)CC1 (stereo unspecified) | -13 | -0.3 | -22 | · | 75* | 5
CN(C)c1ccc(-c2nc3ccccc3n2C)cc1 | -4 | · | · | 0.77 | · | 15
CCc1cc(=O)oc2cc3occ(C)c3cc12 | -7 | 0.33 | 4 | · | 4 | -6
CNC(=S)N1CCc2cc(OC)c(OC)cc2C1 | -4 | 0.61 | -1 | · | -3 | ·
O=C1CCC(=O)N1c1nc2n(n1)C(c1ccccc1)C=C(c1ccc(Br)cc1)N2 (stereo unspecified) | -1 | · | -12 | -4* | · | -5
COc1ccc(CN2CCOCC2)cc1 | -16 | 1.1 | -10 | · | 74* | -1
COc1cc(NC(=O)COc2ccccc2[N+](=O)[O-])ccc1NC(=O)c1cccs1 | -14 | -0.48 | 52* | -0.26 | 74* | 0
COc1cc(/C=C(\C#N)c2nc3ccccc3[nH]2)ccc1OC(=O)c1ccco1 | -6 | -1.5 | -28 | -0.96 | -21 | 28
CN(C)c1ccc(N=C/C=C2\N(C)c3ccccc3C2(C)C)cc1 | 9 | -1.2 | -92 | · | -5 | 21
O=[N+]([O-])c1ccc(-c2nc3ccc([N+](=O)[O-])cc3[nH]2)cc1 | -4 | · | 7 | · | 37 | 13
Cc1cccc(C(=O)NC(=S)NNC(=O)c2ccccc2Cl)c1 | -2 | 40* | -7 | · | -9 | 33
COc1ccc2nc(NC(=O)CN(C)S(=O)(=O)c3cccs3)sc2c1 | -3 | -0.76 | 1 | · | · | 7
CCOC(=O)/C=C/C(=O)Nc1ccccc1C(=O)NC1CCCCC1 | -6 | 1.3 | 6 | -0.0045 | 4 | -9
CCOC(=O)c1ccc(NC2c3ncccc3C(=O)N2Cc2ccc(F)cc2)cc1 (stereo unspecified) | 7 | · | 2 | 0.33 | 86* | -4
Oc1ccc(/C=N/Nc2cc(N3CCOCC3)nc(N3CCOCC3)n2)cc1O | -7 | -0.46 | -11 | 0.24 | 1 | -1
C=CCNCc1cccn1-c1sc2c(c1C#N)CCCC2 | 5 | 0.99 | -19 | -0.77 | 71* | 12
Cc1ccc(C(NC(=O)NC(C)c2ccccc2)C(Cl)(Cl)Cl)cc1F (stereo unspecified) | -2 | 0.95 | 1 | · | 8 | 64*
FC(F)Oc1ccc(NC(=S)NCc2ccccc2)cc1Cl | -4 | -0.031 | -12 | -1.1 | -9 | 58*
CN(C)CCOc1ccccc1-c1ccccc1 | 2 | 0.11 | -2 | -0.47 | 72* | 13
Nc1nc(CN2CCN(c3ccccc3)CC2)nc(N2CCCc3ccccc32)n1 | -3 | -0.8 | -3 | · | 5 | 51
O=C(N/N=C/c1ccc(O)cc1)c1ccc(COc2cc(Cl)ccc2Cl)o1 | -1 | -0.6 | -75 | 0.23 | 25 | -8
